# Reference: ChEMBL document CHEMBL2176900, “Design and synthesis of a novel series of bicyclic heterocycles as potent γ-secretase modulators” (J Med Chem, 2012)
# The source made the active and inactive calls. The rule behind the calls is not given here.
# How the values were obtained:
# Canis familiaris [1] = experiment: Antialzheimer activity in beagle dog assessed as amyloid beta 38 level in cerebrospinal fluid at 20 mg/kg, po at 24 hrs by ELISA relative to control
# Rattus norvegicus [2] = experiment: Antialzheimer activity in Sprague-Dawley rat assessed as amyloid beta 37 level in CSF at 10 mg/kg, po at 25 hrs by ELISA relative to control; assay type: functional
# How it was run: (§1)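 Male Sprague-Dawley rats (180-220 g), fasted overnight, were given 10 mg/kg by gastric intubation as a 5 mg/mL suspension in 0.5% methocellulose. At 2, 4, 7 and 25 h, 50 μL CSF was taken from the cisterna magna under isoflurane, then brain was collected. Aβ37/38/40/42 were measured by MesoScale Discovery sandwich immunoassays. Results are mean % change versus T = 0 h, n = 5.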
# [3] = Oral bioavailability in Sprague-Dawley rat at 10 mg/kg; assay type: ADME, organism-based; conditions: in vivo
# Rattus norvegicus [4] = experiment: Antialzheimer activity in Sprague-Dawley rat assessed as amyloid beta 38 level in CSF at 10 mg/kg, po at 4 hrs by ELISA relative to control; assay type: functional
# How it was run: as §1
# Rattus norvegicus [5] = experiment: Antialzheimer activity in Sprague-Dawley rat assessed as amyloid beta 40 level in CSF at 10 mg/kg, po at 2 hrs by ELISA relative to control; assay type: functional
# How it was run: as §1
# Plasma = experiment: Plasma concentration in CD1 mouse at 10 mg/kg, po at 48 hrs by LC-MS/MS analysis; assay type: ADME, organism-based; parameters: dose 10 mg/kg, route oral; conditions: in vivo, BLD = below limit of detection
# How it was run: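 Mice received a single 10 or 30 mg/kg oral dose. Plasma was sampled at several time points up to 48 h, with EDTA plasma obtained by centrifugation at 1900g, 10 min, 4 °C. Compound was quantified by LC-MS/MS, n = 4.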
# Rattus norvegicus [6] = experiment: Antialzheimer activity in Sprague-Dawley rat assessed as amyloid beta 42 level in CSF at 10 mg/kg, po at 25 hrs by ELISA relative to control; assay type: functional
# How it was run: as §1
# Rattus norvegicus [7] = experiment: Antialzheimer activity in Sprague-Dawley rat assessed as amyloid beta 42 level in CSF at 10 mg/kg, po at 4 hrs by ELISA relative to control; assay type: functional
# How it was run: as §1
# [8] = Lipophilicity, log P of the compound; assay type: physicochemical; conditions: octanol/water
# [9] = Thermodynamic solubility in buffer at pH 7.4; assay type: physicochemical; conditions: read-out: Therm_solubility
# How it was run: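 Thermodynamic solubility was measured in pH 4.0 and pH 7.4 buffers, 0.01 N HCl, and fasted-state and fed-state simulated intestinal fluids (FaSSIF, FeSSIF). Results are in […].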
# Mus musculus [10] = experiment: Antialzheimer activity in CD1 mouse assessed as amyloid beta 42 level in brain at 10 mg/kg, po at 48 hrs by ELISA relative to control; assay type: functional
# How it was run: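 Male CD1 mice, fasted overnight, received a single 10 or 30 mg/kg oral dose. Brain was sampled at an added 48 h time point. The DEA-soluble brain fraction was neutralized and Aβ42 was measured by sandwich ELISA with fluorogenic read-out. Values are % versus vehicle.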
# hERG (KCNH2) = hERG (KCNH2) (Homo sapiens, UniProt Q12809); experiment: Inhibition of human ERG at 3 uM by patch clamp assay
# How it was run: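 Potassium membrane current was recorded with an automated patch-clamp system at 3 μM, with a vehicle control.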
# Rattus norvegicus [11] = experiment: Antialzheimer activity in Sprague-Dawley rat assessed as amyloid beta 40 level in brain at 10 mg/kg, po at 2 hrs by ELISA relative to control; assay type: functional
# How it was run: as §1
# [12] = Drug metabolism in human liver microsomes at 1 uM after 15 mins by ion-trap mass spectrophotometry; assay type: ADME, Microsome; conditions: read-out: Drug metabolism
# Mus musculus [13] = experiment: Antialzheimer activity in CD1 mouse assessed as amyloid beta 42 level in brain at 10 mg/kg, po at 24 hrs by ELISA relative to control; assay type: functional
# How it was run: (§2)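 Male CD1 SPF mice, fasted overnight, got a single oral dose of 10 or 30 mg/kg. At each time point the right brain hemisphere was homogenized in 0.4% DEA/50 mM NaCl with protease inhibitors and spun at 221300g for 50 min. The supernatant was neutralized with Tris-HCl pH 6.8. Aβ38 or Aβ42 was read by sandwich ELISA with a fluorogenic peroxidase substrate (ex 320/em 420 nm). Results are mean % change versus T = 0 h, n = 4.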
# Mus musculus [14] = experiment: Antialzheimer activity in CD1 mouse assessed as amyloid beta 38 level in brain at 10 mg/kg, po at 24 hrs by ELISA relative to control; assay type: functional
# How it was run: as §2
# [15] = Fraction unbound in human plasma; assay type: ADME, cell-free
# [16] = Drug metabolism in dog liver microsomes at 1 uM after 15 mins by ion-trap mass spectrophotometry; assay type: ADME, Canis lupus familiaris, Microsome; conditions: read-out: Drug metabolism
# Rattus norvegicus [17] = experiment: Antialzheimer activity in Sprague-Dawley rat assessed as amyloid beta 40 level in CSF at 10 mg/kg, po at 25 hrs by ELISA relative to control; assay type: functional
# How it was run: as §1
# Mus musculus [18] = experiment: Inhibition of gamma-secretase in CD1 mouse assessed as total amyloid beta level in brain at 10 mg/kg, po at 24 hrs by ELISA relative to control; assay type: functional; parameters: scale not given: the % may be the effect or the level left
# How it was run: (§3)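 Fasted male CD1 SPF mice were dosed orally at 10 or 30 mg/kg in 20% Captisol. Right hemisphere was homogenized in 0.4% DEA/50 mM NaCl and the high-speed supernatant neutralized. Aβtotal ELISA used N-terminal JRF/rAβ/2 capture, biotinylated 4G8 and streptavidin-peroxidase, then a fluorogenic substrate (ex 320/em 420 nm). Standards spanned 10000–0.3 pg/mL. Values are % change vs T = 0 h, n = 4.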
# Mus musculus [19] = experiment: Reduction in total amyloid beta level in CD1 mouse at 30 mg/kg, po at 4 hrs by ELISA relative to control; assay type: functional, organism-based; parameters: dose 30 mg/kg
# How it was run: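 Overnight-fasted male CD1 Swiss SPF mice were given a single oral dose as a suspension in 20% Captisol in water. Brains were taken at 4 h and the right hemisphere homogenized in 0.4% DEA/50 mM NaCl with protease inhibitors, then spun at 221300g for 50 min. The neutralized supernatant was read by Aβtotal ELISA (capture JRF/rAβ/2, biotinylated 4G8, streptavidin-peroxidase, QuantaBlu, ex 320/em 420 nm). Values are % change versus untreated animals, n ≥ 6.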
# Canis familiaris [20] = experiment: Antialzheimer activity in beagle dog assessed as amyloid beta 38 level in cerebrospinal fluid at 20 mg/kg, po at 8 hrs by ELISA relative to control
# Mus musculus [21] = experiment: Inhibition of gamma-secretase in CD1 mouse assessed as total amyloid beta level in brain at 30 mg/kg, po at 4 hrs by ELISA relative to control; assay type: functional; parameters: scale not given: the % may be the effect or the level left
# How it was run: as §3
# [22] = Inhibition of sodium channel site 2 at 10 uM
# Canis familiaris [23] = experiment: Antialzheimer activity in beagle dog assessed as amyloid beta 42 level in cerebrospinal fluid at 20 mg/kg, po at 4 hrs by ELISA relative to control
# Chain of hERG (KCNH2) (Q12809 whole entry): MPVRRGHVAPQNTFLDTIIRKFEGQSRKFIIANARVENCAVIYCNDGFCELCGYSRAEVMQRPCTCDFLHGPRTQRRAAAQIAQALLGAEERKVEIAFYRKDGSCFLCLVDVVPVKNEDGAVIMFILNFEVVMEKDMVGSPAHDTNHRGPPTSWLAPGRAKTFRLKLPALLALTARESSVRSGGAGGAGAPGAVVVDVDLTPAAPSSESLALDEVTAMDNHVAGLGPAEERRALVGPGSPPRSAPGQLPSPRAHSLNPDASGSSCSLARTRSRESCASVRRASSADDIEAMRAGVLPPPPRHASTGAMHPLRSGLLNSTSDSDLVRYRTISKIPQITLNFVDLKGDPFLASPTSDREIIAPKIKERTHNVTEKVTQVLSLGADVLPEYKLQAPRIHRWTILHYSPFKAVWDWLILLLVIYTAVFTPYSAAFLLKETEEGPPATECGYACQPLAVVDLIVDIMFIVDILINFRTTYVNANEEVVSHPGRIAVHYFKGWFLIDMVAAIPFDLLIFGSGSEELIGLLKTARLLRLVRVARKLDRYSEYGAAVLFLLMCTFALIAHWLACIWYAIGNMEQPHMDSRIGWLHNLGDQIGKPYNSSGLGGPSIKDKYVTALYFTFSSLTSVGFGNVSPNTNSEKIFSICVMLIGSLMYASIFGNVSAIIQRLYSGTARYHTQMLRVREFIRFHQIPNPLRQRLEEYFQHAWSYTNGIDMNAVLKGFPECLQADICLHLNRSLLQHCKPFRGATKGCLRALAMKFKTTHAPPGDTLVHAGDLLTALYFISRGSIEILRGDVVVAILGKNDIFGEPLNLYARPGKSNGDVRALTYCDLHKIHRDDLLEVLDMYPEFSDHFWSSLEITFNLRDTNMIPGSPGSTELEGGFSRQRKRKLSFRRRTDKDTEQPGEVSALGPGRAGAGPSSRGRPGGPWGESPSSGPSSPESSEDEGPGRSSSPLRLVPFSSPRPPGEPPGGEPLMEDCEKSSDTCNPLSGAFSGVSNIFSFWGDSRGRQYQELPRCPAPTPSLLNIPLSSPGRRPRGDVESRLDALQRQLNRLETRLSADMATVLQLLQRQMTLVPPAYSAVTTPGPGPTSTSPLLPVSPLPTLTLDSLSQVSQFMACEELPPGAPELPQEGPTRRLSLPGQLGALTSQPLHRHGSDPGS
compound,measurement,setting,value
COc1nc(Nc2cccc3c2nc(-c2ccc(F)cc2)n3C)ccc1-n1cnc(C)c1,Activity,Canis familiaris [1],114%
same,Activity,Rattus norvegicus [2],124%
same,bioavailability,[3],95%
same,Activity,Rattus norvegicus [4],179%
same,Activity,Rattus norvegicus [5],60%
same,Cp,Plasma,BLD
same,Activity,Rattus norvegicus [6],89%
same,Activity,Rattus norvegicus [7],66%
same,logP,[8],5.25
same,solubility thermodynamic,[9],< 1 µg/mL
same,Activity,Mus musculus [10],101%
same,inhibition at 3 µM,hERG (KCNH2),30%
same,Activity,Rattus norvegicus [11],77%
same,"metabolised at 0.25 h, 1 µM",[12],6%
same,Activity,Mus musculus [13],94%
same,Activity,Mus musculus [14],83%
same,fraction unbound,[15],0.0013
same,"metabolised at 0.25 h, 1 µM",[16],37%
same,Activity,Rattus norvegicus [17],83%
same,Activity,Mus musculus [18],94%
same,Activity,Mus musculus [19],inactive
same,Activity,Canis familiaris [20],184%
same,Activity,Mus musculus [21],98%
same,inhibition,[22],60%
same,Activity,Canis familiaris [23],81%
